Test results reported in ChEMBL document CHEMBL5036380, “New Highly Potent NLRP3 Inhibitors: Furanochalcone Velutone F Analogues” (ACS Med Chem Lett, 2022).
Activity calls are given as the source filed them. No cut-off for these calls is given here.

How the values were obtained:
[1] = biological target: NACHT, LRR and PYD domains-containing protein 3 (Homo sapiens) (UniProt Q96P20); assay: Binding affinity to NLRP3 in LPS stimulated human THP-1cells assessed as prevention of pronase-mediated protein degradation at 0.01 to 1mM incubated 50 mins before pronase treatment by label-free DARTS assay
Chain of NACHT, LRR and PYD domains-containing protein 3 (Homo sapiens) (Q96P20 whole entry, the tested form may be a part): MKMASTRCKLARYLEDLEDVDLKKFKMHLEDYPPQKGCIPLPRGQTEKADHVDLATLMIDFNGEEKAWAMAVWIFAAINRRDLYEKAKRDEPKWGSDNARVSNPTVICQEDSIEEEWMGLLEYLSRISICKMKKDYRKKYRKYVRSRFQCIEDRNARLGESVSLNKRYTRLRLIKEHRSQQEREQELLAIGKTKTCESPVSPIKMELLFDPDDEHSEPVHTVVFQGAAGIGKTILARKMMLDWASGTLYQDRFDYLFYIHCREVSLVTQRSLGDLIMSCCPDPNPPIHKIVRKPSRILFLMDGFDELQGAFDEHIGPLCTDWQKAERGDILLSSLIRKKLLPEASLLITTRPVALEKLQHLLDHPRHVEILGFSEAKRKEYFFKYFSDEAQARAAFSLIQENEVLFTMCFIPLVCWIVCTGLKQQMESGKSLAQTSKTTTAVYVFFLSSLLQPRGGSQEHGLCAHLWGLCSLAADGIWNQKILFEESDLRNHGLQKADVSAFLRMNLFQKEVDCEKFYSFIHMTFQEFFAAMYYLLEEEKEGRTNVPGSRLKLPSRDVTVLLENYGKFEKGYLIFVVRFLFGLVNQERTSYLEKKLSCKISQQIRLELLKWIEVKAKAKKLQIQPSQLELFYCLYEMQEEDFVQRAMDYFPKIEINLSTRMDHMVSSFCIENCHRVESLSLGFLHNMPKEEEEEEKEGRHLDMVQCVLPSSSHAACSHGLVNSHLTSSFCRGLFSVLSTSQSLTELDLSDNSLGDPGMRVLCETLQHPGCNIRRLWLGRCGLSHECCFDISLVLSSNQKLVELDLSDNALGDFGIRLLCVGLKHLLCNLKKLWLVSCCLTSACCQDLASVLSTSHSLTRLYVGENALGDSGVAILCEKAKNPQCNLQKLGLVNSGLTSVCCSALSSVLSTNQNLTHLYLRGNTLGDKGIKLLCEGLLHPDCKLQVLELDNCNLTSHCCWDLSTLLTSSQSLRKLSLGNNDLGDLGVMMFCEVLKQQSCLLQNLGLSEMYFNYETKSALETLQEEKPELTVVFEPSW
Outline: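 Drug affinity responsive target stability: THP-1 lysates were incubated with compound (0.01–1 mM), then digested with pronase. NLRP3 remaining was detected by immunoblot.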

[2] = biological target: T1, Interferon-inducible protein AIM2 (Homo sapiens) (UniProt O14862); assay: Inhibition of AIM2 inflammasome activation in LPS-induced human THP-1 cells at 3 to 5uM for 40 mins followed by […] stimulation for 6 h by ELISA; type: cell-based
T1 sequence (whole entry): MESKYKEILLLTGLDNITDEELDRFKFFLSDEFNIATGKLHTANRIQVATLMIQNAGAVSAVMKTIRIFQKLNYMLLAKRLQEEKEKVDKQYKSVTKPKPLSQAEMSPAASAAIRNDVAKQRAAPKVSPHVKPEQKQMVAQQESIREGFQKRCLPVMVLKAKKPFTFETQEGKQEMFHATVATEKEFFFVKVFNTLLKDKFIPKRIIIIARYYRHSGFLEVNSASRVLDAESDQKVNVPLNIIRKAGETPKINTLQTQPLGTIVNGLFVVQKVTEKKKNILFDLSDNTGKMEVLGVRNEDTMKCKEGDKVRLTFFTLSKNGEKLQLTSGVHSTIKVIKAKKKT

[3] = Oral bioavailability in Sprague-Dawley rat at 10 mg/kg measured up to 24 hrs by LC-MS/MS analysis; type: ADME, organism-based; conditions: in vivo
Outline: (§1)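 Single doses given intravenously (10 mg/kg) or orally (10, 30, 90 mg/kg); plasma levels quantified by LC/MS/MS at multiple time points. Parameters reported as mean values: AUC0–t, CL, Cmax, T1/2, Tmax, and %F based on AUC.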

[4] = Tmax in Sprague-Dawley rat at 10 mg/kg, iv measured up to 24 hrs by LC-MS/MS analysis; type: ADME, organism-based; conditions: in vivo; outline: as §1
[5] = Half life in Sprague-Dawley rat at 90 mg/kg, po measured up to 24 hrs by LC-MS/MS analysis; type: ADME, organism-based; conditions: in vivo; outline: as §1
[6] = Tmax in Sprague-Dawley rat at 10 mg/kg, po measured up to 24 hrs by LC-MS/MS analysis; type: ADME, organism-based; conditions: in vivo; outline: as §1
[7] = tested on: THP-1; assay: Antiinflammatory activity in human THP-1 cells assessed as inhibition of LPS/nigericin-induced IL-1beta secretion in LPS stimulation followed by pretreatment for 40 min before induced with nigericin for 40 min measured by western blot analysis; type: functional, cell-based; conditions: time 80.0 min
Outline: (§2)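 PMA-differentiated THP-1 cells were primed with LPS, exposed to graded compound doses for 40 min, then given nigericin for 40 min. Supernatants were immunoblotted for IL-1β and caspase-1. Cell extracts were immunoblotted for NLRP3, pro-IL-1β and pro-caspase-1.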

[8] = tested on: Spleen; assay: Downregulation of IL-1beta level in spleen of LPS treated C57BL/6J mouse at 10 mg/kg, iv measured after 6 hrs by ELISA
[9] = Tmax in Sprague-Dawley rat at 90 mg/kg, po measured up to 24 hrs by LC-MS/MS analysis; type: ADME, organism-based; conditions: in vivo; outline: as §1
[10] = biological target: NLR family CARD domain-containing protein 4 (Homo sapiens) (UniProt Q9NPP4); assay: Inhibition of NLRC4 inflammasome activation in LPS-induced human THP-1 cells at 3 to 5uM for 40 mins followed by flagellin stimulation for 6 h by ELISA; type: cell-based
Chain of NLR family CARD domain-containing protein 4 (Homo sapiens) (Q9NPP4 whole entry, the tested form may be a part): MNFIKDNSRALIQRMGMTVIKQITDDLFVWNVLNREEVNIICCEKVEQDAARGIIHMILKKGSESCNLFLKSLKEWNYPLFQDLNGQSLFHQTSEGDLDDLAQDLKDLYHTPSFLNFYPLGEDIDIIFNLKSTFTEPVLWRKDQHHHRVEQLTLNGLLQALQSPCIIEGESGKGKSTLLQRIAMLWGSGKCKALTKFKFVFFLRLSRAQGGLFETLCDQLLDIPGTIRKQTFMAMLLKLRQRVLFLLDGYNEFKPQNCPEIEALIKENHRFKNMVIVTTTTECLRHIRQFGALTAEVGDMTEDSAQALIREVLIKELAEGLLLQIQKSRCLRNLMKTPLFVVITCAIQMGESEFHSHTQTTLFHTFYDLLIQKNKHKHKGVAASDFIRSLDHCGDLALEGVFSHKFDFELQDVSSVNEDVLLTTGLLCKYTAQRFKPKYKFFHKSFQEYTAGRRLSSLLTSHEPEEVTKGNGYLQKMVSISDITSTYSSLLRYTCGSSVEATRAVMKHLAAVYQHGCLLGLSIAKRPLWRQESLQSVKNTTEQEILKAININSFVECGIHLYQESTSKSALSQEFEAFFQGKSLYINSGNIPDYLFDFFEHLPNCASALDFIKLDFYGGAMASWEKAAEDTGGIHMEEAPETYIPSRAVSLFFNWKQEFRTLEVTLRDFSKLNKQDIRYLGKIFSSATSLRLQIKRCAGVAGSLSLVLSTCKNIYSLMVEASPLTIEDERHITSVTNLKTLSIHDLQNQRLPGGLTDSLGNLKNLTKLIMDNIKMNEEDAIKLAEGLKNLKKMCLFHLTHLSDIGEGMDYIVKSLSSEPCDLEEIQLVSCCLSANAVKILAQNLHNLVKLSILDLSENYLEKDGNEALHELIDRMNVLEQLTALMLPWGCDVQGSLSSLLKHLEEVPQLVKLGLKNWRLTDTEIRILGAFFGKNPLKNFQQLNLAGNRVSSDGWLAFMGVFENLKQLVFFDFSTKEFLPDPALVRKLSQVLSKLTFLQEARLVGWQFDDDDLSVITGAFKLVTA

[11] = Half life in Sprague-Dawley rat at 10 mg/kg, iv measured up to 24 hrs by LC-MS/MS analysis; type: ADME, organism-based; conditions: in vivo; outline: as §1
[12] = Tmax in Sprague-Dawley rat at 30 mg/kg, po measured up to 24 hrs by LC-MS/MS analysis; type: ADME, organism-based; conditions: in vivo; outline: as §1
[13] = tested on: THP-1; assay: Effect on TNFalpha expression in LPS-stimulated human THP-1 cells at 1 uM preincubated for 40 mins followed by LPS addition and measured after 3 hrs by Western blot analysis; type: functional, cell-based; conditions: time 220.0 min
Outline: (§3)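 THP-1 cells were given compound for 40 min, then primed with LPS for 3 h. Medium supernatant was analysed for TNF-α. Cell extracts were immunoblotted for pro-IL-1β and NLRP3.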

[14] = AUC (0 to t) in Sprague-Dawley rat at 30 mg/kg, po measured up to 24 hrs by LC-MS/MS analysis; type: ADME, organism-based; design: route oral, dose 30 mg/kg, time <=24; conditions: in vivo; outline: as §1
[15] = tested on: THP-1; assay: Effect on NLRP3 expression in LPS-stimulated human THP-1 cells preincubated for 40 mins followed by LPS addition and measured after 3 hrs by Western blot analysis; type: functional, cell-based; conditions: time 220.0 min; outline: as §3
[16] = Cmax in Sprague-Dawley rat at 10 mg/kg, po measured up to 24 hrs by LC-MS/MS analysis; type: ADME, organism-based; design: route oral, dose 10 mg/kg, time <=24; conditions: in vivo; outline: as §1
[17] = tested on: THP-1; assay: Antiinflammatory activity in human THP-1 cells assessed as blockade of caspase 1 p20 in LPS stimulation followed by pretreatment for 40 min before induced with nigericin for 40 min measured by western blot analysis; type: functional, cell-based; conditions: time 80.0 min; outline: as §2
[18] = tested on: THP-1; assay: Effect on NLRP3 expression in LPS-stimulated human THP-1 cells at 1 uM preincubated for 40 mins followed by LPS stimulation and measured after 3 hrs by Western blot analysis; type: functional, cell-based; outline: as §3
[19] = biological target: NACHT, LRR and PYD domains-containing protein 3 (Homo sapiens) (UniProt Q96P20); assay: Inhibition of NLRP3 inflammasome activation in LPS/nigericin-treated human THP-1 cells assessed as blockade of […] caspase 1 p20 in LPS stimulation followed by pretreatment for 40 min before induced with nigericin for 40 min measured by western blot analysis; type: cell-based; conditions: time 80.0 min; outline: as §2
[20] = Cmax in Sprague-Dawley rat at 30 mg/kg, po measured up to 24 hrs by LC-MS/MS analysis; type: ADME, organism-based; design: route oral, dose 30 mg/kg, time <=24; conditions: in vivo; outline: as §1
[21] = biological target: NACHT, LRR and PYD domains-containing protein 3 (Homo sapiens) (UniProt Q96P20); assay: Inhibition of NLRP3 inflammasome activation in LPS/nigericin-treated human THP-1 cells assessed as LPS-induced IL-1beta secretion in LPS stimulation followed by pretreatment for 40 min before induced with nigericin for 40 min measured by western blot analysis; type: cell-based; conditions: time 80.0 min; outline: as §2
[22] = tested on: THP-1; assay: Antiinflammatory activity in human THP-1 cells assessed as inhibition of LPS-induced IL-1beta secretion in LPS stimulation for 3 hrs followed by pretreatment at 2uM for 40 min before induced with nigericin for 40 min measured by ELISA; type: functional; conditions: THP-1, 1.333 h, time 80 min
Outline: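 THP-1 cells (2 × 10^5 cells/mL) differentiated with PMA (100 ng/mL) for 24 h. Next day, primed with LPS (1 μg/mL) for 3 h, then compound for 40 min, then nigericin (10 μM) for 40 min. IL-1β in supernatant measured by ELISA; % inhibition as mean ± SD of three independent experiments. The single-concentration screen used 2 μM.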

[23] = AUC (0 to t) in Sprague-Dawley rat at 10 mg/kg, iv measured up to 24 hrs by LC-MS/MS analysis; type: ADME, organism-based; design: route intravenous, dose 10 mg/kg, time <=24; conditions: in vivo; outline: as §1
[24] = AUC (0 to t) in Sprague-Dawley rat at 10 mg/kg, po measured up to 24 hrs by LC-MS/MS analysis; type: ADME, organism-based; design: route oral, dose 10 mg/kg, time <=24; conditions: in vivo; outline: as §1
[25] = AUC (0 to t) in Sprague-Dawley rat at 90 mg/kg, po measured up to 24 hrs by LC-MS/MS analysis; type: ADME, organism-based; design: route oral, dose 90 mg/kg, time <=24; conditions: in vivo; outline: as §1
[26] = Clearance in Sprague-Dawley rat at 10 mg/kg, iv measured up to 24 hrs by LC-MS/MS analysis; type: ADME, organism-based; conditions: in vivo; outline: as §1

## COc1cc(/C=C/C(=O)c2ccc(F)cc2)c(OC)cc1Br
[1]
  Activity: Dose-Dependent Effect
[2]
  inhibition: Dose-Dependent Effect
[3]
  bioavailability: 13.8%
[4]
  Tmax: 6.6 min
[5]
  half-life: 6.08 h
[6]
  Tmax: 2.11 h
[7]
  Activity: Dose-Dependent Effect
[8]
  Activity: Active
[9]
  Tmax: 4.21 h
[10]
  inhibition: Dose-Dependent Effect
[11]
  half-life: 3.13 h
[12]
  Tmax: 1.26 h
[13]
  Activity: inactive
[14]
  AUC(0-t) at 24 h: 15.8 ng·h/mL
[15]
  Activity: inactive
[16]
  Cmax: 3.35 ng/mL
[17]
  Activity: Dose-Dependent Effect
[18]
  Activity: inactive
[19]
  inhibition: inactive
[20]
  Cmax: 16.4 ng/mL
[21]
  inhibition: inactive
[22]
  inhibition at 2 µM: 108%
[23]
  AUC(0-t) at 24 h: 106 ng·h/mL
[24]
  AUCt: 14.6 ng·h/mL
[25]
  AUC(0-t) at 24 h: 23.5 ng·h/mL
[26]
  CL: 2229.2 mL/min/kg
